In ChEMBL document CHEMBL1649455, “Antimicrobial susceptibility and mechanisms of resistance in Shigella and Salmonella isolates from children under five years of age with diarrhea in rural Mozambique” (2009):

What was measured:
Shigella flexneri [1] = assay: Antimicrobial activity against Shigella flexneri assessed as resistant isolates by disk diffusion method; format: functional
Procedure, shortened: (§1)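 Isolates came from rectal swabs of children under five seen at MDH between July 2001 and July 2003. There were 109 Shigella and 40 Salmonella. Swabs were cultured on MacConkey, Salmonella-Shigella and XLD agars. Identity was confirmed biochemically and by API-20E. Shigella serogroups were assigned by slide agglutination. Salmonella serotypes were assigned with somatic and flagellar antisera.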

Shigella sonnei [2] = assay: Antimicrobial activity against Shigella sonnei assessed as resistant isolates by disk diffusion method; format: functional; procedure, shortened: as §1
[3] = Antimicrobial activity against Salmonella enterica serovar Infantis assessed as resistant isolates by disk diffusion method; format: functional, Salmonella enterica subsp. enterica serovar Infantis; procedure, shortened: as §1
Salmonella typhimurium = assay: Antimicrobial activity against Salmonella enterica serovar Typhimurium assessed as resistant isolates by disk diffusion method; format: functional, Salmonella enterica subsp. enterica serovar Typhimurium; procedure, shortened: as §1
[4] = Antimicrobial activity against Salmonella enterica serovar Virchow assessed as resistant isolates by disk diffusion method; format: functional, Salmonella enterica subsp. enterica serovar Virchow; procedure, shortened: as §1
Salmonella enterica = assay: Antimicrobial activity against Salmonella enterica clinical isolates assessed as resistant isolates by disk diffusion method; format: functional; procedure, shortened: as §1
Shigella flexneri [5] = assay: Antimicrobial activity against Shigella flexneri harboring tetA gene assessed as resistant isolates by disk diffusion method; format: functional
Shigella flexneri [6] = assay: Antimicrobial activity against Shigella flexneri harboring tetB gene assessed as resistant isolates by disk diffusion method; format: functional
Shigella flexneri [7] = assay: Antimicrobial activity against Shigella flexneri harboring tetG gene assessed as resistant isolates by disk diffusion method; format: functional
Procedure, shortened: (§2)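 Resistance genes were sought by PCR in isolates fully resistant to the matching antibiotic. One colony was boiled 10 min in water to make template. PCR used […] each primer, 0.4 mM dNTPs and Taq, for 30 cycles of 94°C 1 min, primer-specific annealing 1 min and 72°C 1 min, then 72°C for 10 min. Products were run on 1.5% agarose gels with ethidium bromide.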

Shigella sonnei [8] = assay: Antimicrobial activity against Shigella sonnei harboring tetA gene assessed as resistant isolates by disk diffusion method; format: functional
Shigella sonnei [9] = assay: Antimicrobial activity against Shigella sonnei harboring tetB gene assessed as resistant isolates by disk diffusion method; format: functional; procedure, shortened: as §2
Shigella sonnei [10] = assay: Antimicrobial activity against Shigella sonnei harboring tetG gene assessed as resistant isolates by disk diffusion method; format: functional; procedure, shortened: as §2
Salmonella sp. [11] = assay: Antimicrobial activity against Salmonella spp. harboring tetA gene assessed as resistant isolates by disk diffusion method; format: functional
Salmonella sp. [12] = assay: Antimicrobial activity against Salmonella spp. harboring tetB gene assessed as resistant isolates by disk diffusion method; format: functional
Salmonella sp. [13] = assay: Antimicrobial activity against Salmonella spp. harboring tetG gene assessed as resistant isolates by disk diffusion method; format: functional
Shigella flexneri [14] = assay: Antimicrobial activity against Shigella flexneri harboring cmlA-like gene assessed as resistant isolates by disk diffusion method; format: functional
Shigella flexneri [15] = assay: Antimicrobial activity against Shigella flexneri harboring floR-like gene assessed as resistant isolates by disk diffusion method; format: functional; procedure, shortened: as §2
Shigella flexneri [16] = assay: Antimicrobial activity against Shigella flexneri harboring CAT gene assessed as resistant isolates by disk diffusion method; format: functional
Salmonella sp. [17] = assay: Antimicrobial activity against Salmonella spp. harboring cmlA-like gene assessed as resistant isolates by disk diffusion method; format: functional
Salmonella sp. [18] = assay: Antimicrobial activity against Salmonella spp. harboring floR-like gene assessed as resistant isolates by disk diffusion method; format: functional
Salmonella sp. [19] = assay: Antimicrobial activity against Salmonella spp. harboring CAT gene assessed as resistant isolates by disk diffusion method; format: functional
Shigella flexneri [20] = assay: Antimicrobial activity against Shigella flexneri harboring oxa-1-like gene assessed as resistant isolates by disk diffusion method; format: functional; procedure, shortened: as §2
Shigella flexneri [21] = assay: Antimicrobial activity against Shigella flexneri harboring oxa-2-like gene assessed as resistant isolates by disk diffusion method; format: functional; procedure, shortened: as §2
Shigella flexneri [22] = assay: Antimicrobial activity against Shigella flexneri harboring oxa-5-like gene assessed as resistant isolates by disk diffusion method; format: functional; procedure, shortened: as §2
Shigella flexneri [23] = assay: Antimicrobial activity against Shigella flexneri harboring tem-like gene assessed as resistant isolates by disk diffusion method; format: functional
Shigella flexneri [24] = assay: Antimicrobial activity against Shigella flexneri harboring shv-like gene assessed as resistant isolates by disk diffusion method; format: functional
Shigella flexneri [25] = assay: Antimicrobial activity against Shigella flexneri harboring carb-like gene assessed as resistant isolates by disk diffusion method; format: functional; procedure, shortened: as §2
Salmonella sp. [26] = assay: Antimicrobial activity against Salmonella spp. harboring oxa-1-like gene assessed as resistant isolates by disk diffusion method; format: functional; procedure, shortened: as §2
Salmonella sp. [27] = assay: Antimicrobial activity against Salmonella spp. harboring oxa-2-like gene assessed as resistant isolates by disk diffusion method; format: functional
Salmonella sp. [28] = assay: Antimicrobial activity against Salmonella spp. harboring oxa-5-like gene assessed as resistant isolates by disk diffusion method; format: functional; procedure, shortened: as §2
Salmonella sp. [29] = assay: Antimicrobial activity against Salmonella spp. harboring tem-like gene assessed as resistant isolates by disk diffusion method; format: functional
Salmonella sp. [30] = assay: Antimicrobial activity against Salmonella spp. harboring shv-like gene assessed as resistant isolates by disk diffusion method; format: functional; procedure, shortened: as §2
Salmonella sp. [31] = assay: Antimicrobial activity against Salmonella spp. harboring carb-like gene assessed as resistant isolates by disk diffusion method; format: functional; procedure, shortened: as §2

Q: For `CN(C)[C@@H]1C(O)=C(C(N)=O)C(=O)[C@@]2(O)C(O)=C3C(=O)c4c(O)cccc4[C@@](C)(O)[C@H]3C[C@@H]12` [TETRACYCLINE], which Activity (Shigella flexneri [1]) is on record?
A: Its Activity is 64%.

Q: What about the Activity (Shigella sonnei [2]) of the same compound?
A: The Activity was 93%.

Q: What about the Activity [3] of the same compound?
A: The Activity was 0%.

Q: And the Activity (Salmonella typhimurium)?
A: The Activity was 0%.

Q: What about the Activity [4] of the same compound?
A: Its Activity is 0%.

Q: And the Activity (Salmonella enterica)?
A: Its Activity is 25%.

Q: And the Activity (Shigella flexneri [5])?
A: The Activity was 2%.

Q: What about the Activity (Shigella flexneri [6]) of the same compound?
A: The Activity was 98%.

Q: And the Activity (Shigella flexneri [7])?
A: The Activity was 22%.

Q: What about the Activity (Shigella sonnei [8]) of the same compound?
A: Its Activity is 71%.

Q: And the Activity (Shigella sonnei [9])?
A: Its Activity is 0%.

Q: What about the Activity (Shigella sonnei [10]) of the same compound?
A: Its Activity is 36%.

Q: And the Activity (Salmonella sp. [11])?
A: Its Activity is 33%.

Q: What about the Activity (Salmonella sp. [12]) of the same compound?
A: The Activity was 0%.

Q: What about the Activity (Salmonella sp. [13]) of the same compound?
A: Its Activity is 0%.

Q: Which results are given for `O=C(N[C@H](CO)[C@H](O)c1ccc([N+](=O)[O-])cc1)C(Cl)Cl` [CHLORAMPHENICOL]?
A: Activity (Shigella flexneri [1]): 61%; Activity (Shigella sonnei [2]): 0%; Activity [3]: 0%; Activity (Salmonella typhimurium): 22%; Activity [4]: 0%; Activity (Salmonella enterica): 25%; Activity (Shigella flexneri [14]): 2%; Activity (Shigella flexneri [15]): 0%; Activity (Shigella flexneri [16]): 89%; Activity (Salmonella sp. [17]): 33%; Activity (Salmonella sp. [18]): 83%; Activity (Salmonella sp. [19]): 67%

Q: Which Activity (Shigella flexneri [1]) does the source give for `CC1(C)S[C@@H]2[C@H](NC(=O)[C@H](N)c3ccccc3)C(=O)N2[C@H]1C(=O)O` [AMPICILLIN] here?
A: Its Activity is 66%.

Q: What about the Activity (Shigella sonnei [2]) of the same compound?
A: The Activity was 0%.

Q: What about the Activity [3] of the same compound?
A: Its Activity is 0%.

Q: And the Activity (Salmonella typhimurium)?
A: Its Activity is 67%.

Q: And the Activity [4]?
A: The Activity was 0%.

Q: What about the Activity (Salmonella enterica) of the same compound?
A: The Activity was 25%.

Q: What about the Activity (Shigella flexneri [20]) of the same compound?
A: Its Activity is 90%.

Q: And the Activity (Shigella flexneri [21])?
A: The Activity was 5%.

Q: And the Activity (Shigella flexneri [22])?
A: Its Activity is 2%.

Q: And the Activity (Shigella flexneri [23])?
A: The Activity was 5%.

Q: What about the Activity (Shigella flexneri [24]) of the same compound?
A: The Activity was 2%.

Q: And the Activity (Shigella flexneri [25])?
A: The Activity was 0%.

Q: And the Activity (Salmonella sp. [26])?
A: The Activity was 0%.

Q: And the Activity (Salmonella sp. [27])?
A: Its Activity is 0%.

Q: And the Activity (Salmonella sp. [28])?
A: The Activity was 20%.

Q: And the Activity (Salmonella sp. [29])?
A: Its Activity is 70%.

Q: And the Activity (Salmonella sp. [30])?
A: Its Activity is 0%.

Q: And the Activity (Salmonella sp. [31])?
A: Its Activity is 0%.
